# Compounds with a hit are over-represented: about 4.6% of the library has one in this group of screens.
# OX1R antag-1: OX1R (HCRTR1) antagonists, primary screen, fluorescence, CHO/OX1R cells, Fluo-8 calcium, orexin A; AID 434989, 2010; 0.43% of 330,000 active; inhibition, % at 5 µM; Fluo-8 calcium fluorescence;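 active means inhibition above its plate's threshold, mean inhibition of all tested compounds on the plate plus 3 SD, cut at about 37% in these data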;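 further: 0% = orexin A challenge wells and 100% = SB-334867-A antagonist wells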
# Target sequence (O43613 whole entry, looked up): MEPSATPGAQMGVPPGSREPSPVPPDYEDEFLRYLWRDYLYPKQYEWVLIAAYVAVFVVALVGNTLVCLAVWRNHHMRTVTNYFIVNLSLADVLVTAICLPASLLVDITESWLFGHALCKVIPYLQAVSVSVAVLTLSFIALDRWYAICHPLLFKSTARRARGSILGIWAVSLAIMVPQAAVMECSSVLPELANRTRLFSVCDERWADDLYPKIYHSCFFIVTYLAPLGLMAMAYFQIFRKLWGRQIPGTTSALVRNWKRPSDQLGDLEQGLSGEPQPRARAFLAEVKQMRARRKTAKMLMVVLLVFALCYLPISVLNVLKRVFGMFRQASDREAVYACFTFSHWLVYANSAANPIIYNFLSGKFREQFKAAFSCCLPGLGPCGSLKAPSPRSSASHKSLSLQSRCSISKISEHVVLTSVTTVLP
# TAAR1 agonist: human TAAR1 agonists, primary screen, Fluo-8 calcium fluorescence, CHO RD-HGA16 cells. Trace amine-associated receptor 1 (Homo sapiens), Q96RJ0. vehicle wells 0%, saturating PEA agonist 100%. activation, % at 3 µM. 0.99% of 360,000 active. AID 624467, 2012;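 active means activation above the mean activation of all test compounds in the run plus 3 SD, cut at about 38% in these data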
#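 System: CHO-derived RD-HGA16 cells with stable Gα16 and human TAAR1. Times: 17-24 h plating, Fluo-8 75 min 37 °C, 30 min RT. Measured by: calcium-sensitive Fluo-8 signal, excitation 470-495, emission 515-575 nm. Read-out basis: % activation relative to PEA EC100 response. Control set: DMSO and PEA EC100. Repeats: no replicates (n 1).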
# TAAR1 antagonist: human TAAR1 antagonists, primary screen, Fluo-8 calcium fluorescence, CHO RD-HGA16 cells; Trace amine-associated receptor 1 (Homo sapiens), Q96RJ0; antagonist; inhibition, % at 3 µM; 1.5% of 360,000 active; AID 624466, 2012;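 active means inhibition above a per-plate cutoff, the mean inhibition of test compounds on that plate plus 3 SD, cut at about 49% in these data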;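 further: 0% = DMSO plus EC80 beta-PEA response and 100% = DMSO alone without agonist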
#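 Assay system: CHO-derived RD-HGA16 cells stably expressing human TAAR1 plus Gα16. Timing: 140 s kinetic read after compound, 140 s after agonist. Technique: kinetic Fluo-8 calcium fluorescence measurement. Measure: % inhibition of agonist calcium response.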
# CHO parental Ca: ATP-evoked calcium signal inhibitors, parental CHO, primary screen, counter-screen for OX1R antagonist project, cell-based, fluorescence, Fluo-8 calcium dye; parental CHO-K1, ATP-induced calcium, Fluo-8 fluorescence; inhibition, % at 5.6 µM; 0.63% of 330,000 active; AID 463079, 2010;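 active means inhibition above that plate's mean sample inhibition plus 3 SD, cut at about 26% in these data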;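 further: 0% = ATP-challenged DMSO wells and 100% = DMSO wells without ATP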
#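 Material: parental CHO cells / Compound: single nominal dose of 5.6 µM per compound / Signal: Fluo-8 fluorescence / Replicates: singlicate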
# OX1R antag-2: antagonists of human orexin 1 receptor (OX1R) | Orexin/Hypocretin receptor type 1 (Homo sapiens), O43613 | OX1R-expressing cells, FRET antagonist read-out | inhibition, % at 6.6 µM | 1.8% of 330,000 active; in the data active means inhibition mostly above about 38%, no sharp cut-off; inactive means mostly below about 40%;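 further: 0% = agonist challenge alone and 100% = reference antagonist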
# GPR7 antag: GPR7 receptor antagonists, primary screen, cell-based, fluorescence, single concentration; Neuropeptides B/W receptor type 1 (Homo sapiens), P48145; GPR7-expressing cells, fluorescence antagonist assay; inhibition, % at 4.4 µM; 1.1% of 290,000 active; AID 1861, 2009; in the data active means inhibition above about 16%, passing the limit was not always enough;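 further: cells stimulated with the agonist NPW; 0% = agonist with vehicle and 100% = vehicle without agonist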
# Numbers without * were called inactive; . = not tested or not shown.
SMILES,OX1R antag-1,TAAR1 agonist,TAAR1 antagonist,CHO parental Ca,OX1R antag-2,GPR7 antag
O=C(c1ccc([N+](=O)[O-])cc1)N1CCN(C(=O)c2cccnc2)CC1,-15,1,-8,12,53*,-1
CC(C)C[C@H]1COc2cccc(N3CCCC3)c2S(=O)(=O)N1,.,-1,-21,.,.,.
CCCCNC(=O)C1c2ccccc2OCC(=O)N1CCc1ccccc1 (stereo not given),.,3,8,.,.,.
COCCCn1cnn2c(=O)c3ccccc3nc2c1=O,.,0,-15,.,.,.
COC(=O)[C@]12C[C@H](CC(=O)NCc3ccc(OC)c(OC)c3)C(=O)N(Cc3ccc4c(c3)OCO4)C1=C[C@H](COCc1ccccc1)O[C@@H]2C,.,0,-9,.,.,.
CC(C)CC(=O)N=Nc1c(O)[nH]c2ccccc12,-10,1,-12,-5,53*,-9
O=C(N/N=C/c1ccncc1)c1cccc([N+](=O)[O-])c1,-4,0,-8,-6,57*,3
Cc1nn(Cc2c(Cl)cccc2Cl)c(C)c1NC(=O)c1cc(C(C)C)on1,89*,0,-10,91*,6,-5
c1ccc(CNc2nc(NCCOc3ccccc3)c3sccc3n2)cc1,.,59*,95*,.,.,.
COn1c(=O)c(-c2ccc(Cl)cc2)[n+]([O-])c2ccccc21,-3,7,6,0,53*,-12
Cc1ccc(NNC(=O)c2cc(C(C)(C)C)nn2Cc2ccccc2)cc1,-19,-3,-22,-13,12,-10
COc1ccccc1N(CC(=O)NCCSCc1ccccc1)S(=O)(=O)c1ccc(C)cc1,10,-1,47,-12,40,-7
CN1CCN(NC(=O)c2cc([N+](=O)[O-])cc([N+](=O)[O-])c2)CC1,-4,8,-12,-9,71*,-13
COc1ccc(C2CC(=O)C(c3ccc(F)cc3)=CN2Cc2ccccc2)cc1 (stereo not given),.,-1,41,.,.,.
COc1ccc(S(=O)(=O)N2CCCC2CNC(=O)c2cccc(OC)c2)cc1 (stereo not given),-2,5,-29,-14,43*,.
CSc1ccc(S(=O)(=O)Nc2ccc(S(=O)(=O)Nc3ccc(C)cc3)cc2)cc1,0,34,1,-10,0,-2
O=C(NNC(=O)c1cc(-c2ccco2)nc2ccccc12)c1ccccc1,3,10,50*,-17,20,-21
COc1ccc(-c2ccc(C(=O)Nc3ccc(NC(C)=O)cc3)c3occc23)c(C)c1,.,14,51*,.,.,.
Cc1cc(NC(=O)CSc2nnc(-c3ccc([N+](=O)[O-])cc3)o2)no1,-9,3,-12,5,59*,-14
O=C(Nc1cccc(NC(=O)c2nccc3ccccc23)c1)c1ccco1,-26,21,28,-1,54*,.
COc1ccc(CCNC(=O)C2CC3Cn4c(nc5cc6ccccc6cc54)C3N2C)cc1 (stereo not given),-13,20,-3,1,29,.
CCCC(=O)N1CCN(c2ccc(NC(=O)c3cccs3)cc2Cl)CC1,-33,4,8,-15,9,-12
O=C(NC1CC1)c1ccc2c(c1)N(Cc1ccc(Cl)cc1)CCS2,-22,-4,-10,-35,46*,11
Nc1ccn([C@@H]2O[C@H](C(=O)N[C@H](Cc3ccccc3)C(=O)N3CCC(F)(F)CC3)[C@@H](O)[C@H]2O)c(=O)n1,.,2,-22,.,.,.
O=C(Oc1cccc(Nc2ncnc3ccccc23)c1)c1ccccc1Cl,53*,14,74*,71*,95*,24
SMILES,OX1R antag-1,TAAR1 agonist,TAAR1 antagonist,CHO parental Ca,OX1R antag-2,GPR7 antag
COc1cccc(C(=O)Nc2nc(-c3ccc(S(=O)(=O)N4CCOCC4)cc3)cs2)c1,-15,21,50*,12,29,-1
CN(C)S(=O)(=O)c1ccc(Cl)c(NC(=O)COC(=O)c2cc(-c3ccccc3)nc3ccccc23)c1,-3,4,52*,-5,11,-7
O=c1c2c([N+](=O)[O-])cc([N+](=O)[O-])cc2sn1-c1ccc(Br)cc1,-11,.,.,-5,19,0
Cc1cc(C)c2sc(N(CCCN(C)C)C(=O)COc3ccc(Cl)cc3)nc2c1,-8,35,20,7,14,9
CCN=C1NC(c2ccccc2)C(C(=O)OC)=C(C)N1Cc1ccc(C(F)(F)F)cc1 (stereo not given),.,24,21,.,.,.
Cc1csc2c(N3CCN(C(=O)Nc4ccc(Cl)c(Cl)c4)CC3)ncnc12,43*,10,16,21,36,-8
CC(C)Sc1cc(N2CCOCC2)nc(-c2ccc(Cl)cc2)n1,2,13,-21,-5,5,-11
NC(=O)Nn1c(CCC(=O)O)ccc1-c1ccc(Cl)cc1,0,0,7,1,17,-6
COCCCN1C(=O)C(CC(=O)NCCCN(C)C)CC(C(=O)N(C(C)C)C(C)C)=C1C (stereo not given),.,2,0,.,.,.
NNc1nc2c(Cl)ccc(Cl)c2s1,4,39*,6,0,18,-2
CC1CCC(C(C)C)C(OC(=O)COC(=O)c2ccc(N)cc2)C1 (stereo not given),-24,2,-4,-2,16,-16
COC(=O)c1cc2c(c3c4cc(F)ccc4n(S(=O)(=O)c4ccc(C)cc4)c13)C(=O)N(C)C2,.,-2,-5,.,.,.
CCOC(=O)C(Cc1ccc(NC(=O)/C(=C\c2ccccc2)NC(=O)c2ccccc2)cc1)N1C(=O)c2ccccc2C1=O (stereo not given),-6,5,19,-3,6,-10
COc1ccccc1N1CCN(c2ccc3c(c2)S(=O)(=O)c2cccc(C(=O)NCc4ccc(F)cc4)c2C3=O)CC1,.,8,57*,.,.,.
CC(C)(C)C(=O)/C(=C\c1ccc([N+](=O)[O-])cc1)n1cncn1,14,.,.,23,101*,17
O=[N+]([O-])c1ccc(-c2nnc3n2CCCCC3)cc1,-16,1,-14,-6,32*,1
Cc1ccc(Cn2c(=N)c(C(=O)NCCN3CCOCC3)cc3c(=O)n4ccccc4nc32)cc1,-4,1,-15,-16,54*,-4
COc1ccc(C2=NOC(Cn3nc(-c4ccccc4)cc3C(=O)O)C2)cc1 (stereo not given),-4,2,-6,-13,-2,.
COc1ccc(CCNc2nc(-c3cccnc3)nc3ccccc23)cc1OC,4,15,63*,-7,36,-9
